Screening data deposited in PubChem BioAssay by Sanford-Burnham Center for Chemical Genomics.
Compounds with a hit are over-represented: about 1.9% of the library has one in this group of screens.
SUMO1 PPI mod: modulators of human SUMO1-mediated protein-protein interactions; P63165; SUMO1 binding to a labelled peptide, TR-FRET, 1 h; inhibition, % at 20 µM; actives 0.33% (n = 360,000); AID 602429; in the data active means inhibition above about 37%
LMPTP block: LMPTP (human) inhibition; P24666; recombinant LMPTP-A, OMFP fluorogenic substrate, fluorescence intensity; inhibition, % at 20 µM; actives 0.22% (n = 360,000);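 active means compounds that cut the enzyme signal by at least half of the control window in the single-dose screen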;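 further: plate controls were DMSO wells with enzyme plus substrate for no effect and substrate without enzyme for full effect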
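Test system: LMPTP-A phosphatase enzyme; input: 0.625 nM LMPTP-A final; reagent: OMFP substrate, 400 µM final; compound dosing: 20 µM single dose, 3% DMSO; incubation: 50 min dark incubation at room temperature; measured by: endpoint fluorescence intensity from OMFP dephosphorylation; measure: % inhibition relative to no-enzyme and uninhibited control wells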
FAS-TE inh: blocks the thioesterase domain of human fatty acid synthase; P49327; recombinant FAS-TE, OMFH fluorogenic substrate, fluorescence endpoint; inhibition, % at 15 µM; actives 0.67% (n = 360,000);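 active means compounds whose normalised, plate-corrected inhibition of enzyme fluorescence in the single-dose primary screen is 50% or more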;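 further: 0% = DMSO with enzyme and 100% = substrate without enzyme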
Scp1 inh: Scp-1 (human) phosphatase inhibition; Q9GZU7; Recombinant Scp1, phosphopeptide, malachite green phosphate absorbance; inhibition, % at 20 µM; actives 0.88% (n = 340,000); AID 493091;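 active means inhibition above about 50% at 20 µM, limit read from the data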;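 further: plate controls were DMSO wells with enzyme for no effect and wells lacking enzyme for full effect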
Target sequence (Q9GZU7 76-261 limits assumed): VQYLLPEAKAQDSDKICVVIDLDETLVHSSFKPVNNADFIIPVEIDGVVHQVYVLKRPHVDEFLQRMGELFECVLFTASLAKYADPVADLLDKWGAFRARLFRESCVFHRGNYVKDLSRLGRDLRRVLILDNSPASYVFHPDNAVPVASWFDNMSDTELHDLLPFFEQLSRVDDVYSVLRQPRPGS
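Times: enzyme reaction 45 min at room temperature, colour 5 min, stabilisation 30 min. Material: SCP-1 catalytic fragment, aa 76-261. Medium: Acidic Tris acetate buffer with magnesium and detergent. Signal: colorimetric free-phosphate detection, absorbance 630 nm. Read-out basis: % inhibition of SCP-1 phosphate liberation. Reagent: Phosphorylated 17-residue peptide substrate.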
STEP block: blocks human striatal-enriched tyrosine phosphatase; actives 0.25% (n = 360,000); P54829; recombinant STEP, OMFP fluorogenic substrate, fluorescence; inhibition, % at 20 µM;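 active means inhibition at 20 µM, scaled per plate between control wells, above about 37%, limit read from the data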;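 further: 0% = DMSO with enzyme and substrate and 100% = substrate only without enzyme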
Target sequence (P54829 whole entry, looked up): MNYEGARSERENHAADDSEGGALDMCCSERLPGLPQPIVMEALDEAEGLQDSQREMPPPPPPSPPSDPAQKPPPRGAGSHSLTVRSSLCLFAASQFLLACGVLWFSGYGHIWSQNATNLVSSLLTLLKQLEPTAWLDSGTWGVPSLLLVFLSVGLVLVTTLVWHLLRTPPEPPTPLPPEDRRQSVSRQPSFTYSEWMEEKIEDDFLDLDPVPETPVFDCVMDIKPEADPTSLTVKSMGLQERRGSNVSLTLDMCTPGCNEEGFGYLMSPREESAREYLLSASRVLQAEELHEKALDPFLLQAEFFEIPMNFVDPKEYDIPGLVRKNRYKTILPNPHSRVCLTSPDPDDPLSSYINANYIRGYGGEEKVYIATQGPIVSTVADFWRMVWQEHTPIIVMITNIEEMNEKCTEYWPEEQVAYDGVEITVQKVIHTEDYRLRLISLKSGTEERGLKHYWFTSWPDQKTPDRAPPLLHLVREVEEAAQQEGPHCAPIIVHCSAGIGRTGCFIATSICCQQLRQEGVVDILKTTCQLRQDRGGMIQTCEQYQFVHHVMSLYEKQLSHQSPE
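medium = Bis-Tris buffer pH 6.0, 2.5 mM DTT, 0.005% Tween 20 | test system = STEP (striatal-enriched tyrosine phosphatase) enzyme, cell-free | measure = normalized % inhibition | compound dosing = 20 µM, 1% DMSO | also added = 25 µM OMFP | schedule = reaction 20 min, ambient temperature | measured by = fluorescence read at 480 nm ex / 540 nm em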
Scp1 confirm: Scp-1 (human) inhibition, single-dose confirmed; shares compounds with Scp1 inh; recombinant SCP-1 catalytic domain, phosphate release, malachite green absorbance; inhibition, % at 20 µM; actives 61% (n = 2,500); AID 540281;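 further: plate controls were DMSO with enzyme for no effect and buffer wells lacking enzyme for full effect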
MG interference: counter-screen for Scp-1 inhibitors: colorimetric interference. 2,500 tested, under 10 active. AID 540313. apparent inhibition (interference), % at 20 µM. shares compounds with Scp1 inh. Colorimetric interference counterscreen, malachite green absorbance 630 nm;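 further: compounds added after enzyme reaction finished so only phosphate colour detection is probed; plate controls were DMSO wells with completed Scp-1 reaction for no effect and substrate wells lacking enzyme for full effect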
Scp-1 Tm shift: Scp-1 (human) binding by thermal shift | shares compounds with Scp1 inh | Recombinant SCP1, Sypro Orange thermal shift Tm | thermal shift relative to vanadate control, % at 40 µM | actives 25% (n = 1,500) | AID 540329;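 active means substances whose mean melting-temperature shift, as a percentage of the reference inhibitor's shift, reaches about 5.3%, limit read from the data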;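 further: 0% = Tm of DMSO wells and 100% = Tm with sodium orthovanadate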
* = called active by the depositor; . = no result shown; ! = a repeat was not active.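 How the source made its calls, unless noted: active means inhibition of at least 30% at 20 µM; inactive means the rest.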

SMILES | SUMO1 PPI mod | LMPTP block | FAS-TE inh | Scp1 inh | STEP block | Scp1 confirm | MG interference | Scp-1 Tm shift
O=C(c1cc2ncc(Br)cn2n1)N1CCN(C(=O)c2ccco2)CC1 | 6 | -1 | -6 | 56* | 1 | 43* | -11 | -10
CN1/C(=C/c2cccc[n+]2CCO)Sc2ccccc21 | -18 | -1 | -6 | 103* | 0 | 18 | -7 | .
O=C1O[C@@H](c2ccccc2)C[C@@H](O)[C@H](O)CCCc2ccccc21 | -5 | 1 | -12 | . | . | . | . | .
NC(Cc1ccccc1)c1csc(Nc2nccc(C(F)(F)F)n2)n1 (configuration not stated) | -3 | -4 | -6 | . | 2 | . | . | .
Oc1ccc(C[C@H]2CNC(=S)N2CC2CCCN2C[C@H](Cc2ccc(O)cc2)N2C[C@H](Cc3ccccc3)N(CC3CCCCC3)C2=S)cc1 (some centres not stated) | 3 | 6 | -104 | 50* | 0 | 9 | 9 | .
O=C(NCCCN1CCCC1=O)Nc1ccccc1F | -3 | -1 | -4 | -4 | -1 | -6 | -4 | .
COC(=O)c1ccc(N2NC(=O)/C(=C/c3ccc(-c4ccc(Cl)c(C(=O)O)c4)o3)C2=O)cc1 | 23 | 33 | -3 | 76* | 30 | 75* | -8 | 14*
N#C/C(C(=O)Oc1ccccc1)=C1/Nc2ccccc2-c2ccccc21 | -2 | 1 | 17 | -3 | 0 | . | . | .
C[N+]1(CC(=O)OCCCc2ccccc2)CCCC1 | -3 | -2 | -8 | 62* | 0 | 82* | -19 | -26
COc1ccc2nc3cc(Cl)ccc3c(Nc3cc(C(C)C)c(O)cc3C)c2c1 | 3 | 5 | 5 | -3 | 13 | . | . | .
O=C1c2ccc(-c3ccc4c(c3)C(=O)N(CCO)C4=O)cc2C(=O)N1CCO | -40 | 4 | -9 | 6 | -1 | . | . | .
C[N+]1(CCCCSc2ccc(O)cc2)CCCCC1 | -2 | -1 | -5 | 98* | 2 | 83* | -15 | -13
O=C1CC(=O)Nc2cc(S(=O)(=O)Nc3cccc(C(F)(F)F)c3)ccc2N1 | 7 | -1 | -2 | -5 | -2 | -5 | -7 | .
c1ccc(Nc2ccnc(Nc3ccccc3)n2)cc1 | 6 | 2 | 16 | -6 | 1 | . | . | .
CCOC(=O)c1ccc(NC(=O)CSc2nc(C)cc(=O)[nH]2)cc1 | 7 | 17 | -5 | 71* | 2 | 58* | -19 | 11*
CCOC(=O)CCn1nc(-c2ccc(Cl)cc2)cc1N | 3 | 1 | -3 | 89* | 1 | -19 | -16 | .
O=C(O)c1cccc(Nc2nc(-c3ccccc3)nc3ccccc23)c1 | 21 | 14 | -2 | -16 | -1 | . | . | .
CCOC(=O)N1CCN(CC(O)c2c[nH]c3ccc(OC)cc23)CC1 (configuration not stated) | -5 | 0 | 0 | -5 | 1 | . | . | .
COc1ccc2c(c1)c(=O)oc1c(C)c(OCc3cc(C(=O)O)oc3C)ccc12 | 26 | 4 | -12 | 93* | 6 | 94* | 1 | 3
CC(Cc1c[nH]c2ccccc12)C(=O)NCc1ccco1 (configuration not stated) | 60* | 0 | -4 | 103* | 0 | 60* | -16 | -18
CCN(CC)C(=O)c1ccccc1NC(=O)c1ccccc1C | 2 | 0 | -2 | -3 | -2 | . | . | .
O=c1[nH][nH]c(=O)c2cc([N+](=O)[O-])ccc12 | -30 | 0 | 0 | 50*! | -4 | -12 | -12 | .
O=C(CCc1nc2ccccc2c(=O)[nH]1)NCc1ccco1 | -3 | 0 | -9 | 4 | 0 | . | . | .
Cc1cccc(C(=O)Oc2ccc(/C=N/NC(=O)c3cc(O)cc(O)c3)cc2)c1 | 31 | 12 | -2 | 53* | 63* | 60* | -9 | 3
CCOC(=O)c1sc(NC(=O)CSc2nncs2)c(C(=O)OCC)c1C | 3 | 0 | 15 | 52* | 1 | -10 | -16 | .
SMILES | SUMO1 PPI mod | LMPTP block | FAS-TE inh | Scp1 inh | STEP block | Scp1 confirm | MG interference | Scp-1 Tm shift
Cc1ccc(C(=O)OCc2nc3ccsc3c(=O)[nH]2)o1 | 1 | -2 | -3 | 11 | 1 | . | . | .
C=CCn1c(SCC(=O)NCCOC)nc2scc(-c3ccco3)c2c1=O | 15 | 2 | -5 | 52* | 1 | 16 | -25 | .
O=S(=O)(c1cccc2cnccc12)N1CCNCC1 | -3 | -1 | -4 | 60* | 0 | -16 | -13 | .
C[C@H](O)[C@@H]1CN2CCc3c([nH]c4ccccc34)[C@@H]2C[C@@H]1N(C)C(=S)Nc1ccc(C#N)cc1 | -11 | 1 | -6 | . | 2 | . | . | .
C/C(Cn1nc([N+](=O)[O-])cc1C)=N\NC(=O)c1ccc(C(C)(C)C)cc1 | -8 | -2 | 6 | 81* | 10 | -21 | -19 | .
CCOC(=O)c1cnc2c(C)c(-c3ccccc3)[nH]n2c1=O | 0 | 0 | -3 | 69* | 2 | -18 | -24 | .
CC(C)(C)c1csc(NC(=O)CCS(=O)(=O)c2ccc(F)cc2)n1 | 1 | 0 | -1 | . | 0 | . | . | .
Cc1ccc(OCC(=O)Nc2nnc(S(=O)(=O)N3CCCCC3)s2)cc1 | 43* | 31 | -7 | 71* | 3 | 57* | -20 | 5.7*
O=[N+]([O-])c1ccc(C(O)C[n+]2ccccc2)cc1 (configuration not stated) | -23 | -1 | -4 | 96* | -1 | 0 | 1 | .
C=CCOc1c(Br)cc(/C=N/n2c(CC)n[nH]c2=S)cc1Br | 4 | 1 | 3 | 72* | 2 | -17 | -16 | .
CCN(CC)S(=O)(=O)c1ccc(OC)c(NC(=O)Cc2cccs2)c1 | 4 | 32 | 5 | 87* | 2 | 74* | -11 | 6.3*
COc1cccc(-n2c(SCC(=O)Nc3nc4ccccc4s3)nc3ccccc3c2=O)c1 | . | . | . | 17 | . | . | . | .
Cc1cccc(C(=O)NC2CCN(C(=O)NCc3ccccc3)CC2)c1 | 0 | 0 | -4 | 75* | 0 | 60* | -11 | -3
